NPY-Y1 antag: NPY-Y1 receptor antagonists, primary screen, cell-based; Neuropeptide Y receptor type 1 (Homo sapiens), P25929; hit rate 1% among 200,000; HEK293-CNG Y1 cells, membrane potential fluorescence; NPY at EC95, then isoproterenol; inhibition, % at 3.6 µM;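 active = inhibition above the campaign mean inhibition of all tested compounds plus 3 SD, cut at about 20% in these data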;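 also: 0% = DMSO wells given NPY plus isoproterenol and 100% = isoproterenol alone without NPY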
Target sequence (P25929 whole entry, looked up): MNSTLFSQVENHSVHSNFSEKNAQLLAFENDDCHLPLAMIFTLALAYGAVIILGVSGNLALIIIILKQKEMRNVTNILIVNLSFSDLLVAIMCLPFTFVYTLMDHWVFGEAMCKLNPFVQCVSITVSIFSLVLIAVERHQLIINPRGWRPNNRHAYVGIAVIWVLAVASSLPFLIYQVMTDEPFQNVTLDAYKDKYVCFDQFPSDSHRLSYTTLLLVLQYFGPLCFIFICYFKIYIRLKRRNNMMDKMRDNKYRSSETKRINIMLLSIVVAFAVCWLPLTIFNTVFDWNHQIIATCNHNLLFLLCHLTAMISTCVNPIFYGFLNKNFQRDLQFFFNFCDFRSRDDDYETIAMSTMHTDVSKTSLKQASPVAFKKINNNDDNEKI
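Material: HEK293 Y1/CNG channel cell line; also added: NPY (25 nM), isoproterenol (1 µM), Ro 20-1724 (25 µM); doses: one concentration, 3.6 µM, in 0.4% DMSO; schedule: compound incubation 1 h at room temperature, readout 45 min post-stimulation; technique: membrane potential fluorescence; measure: fluorescence ratio normalized to % inhibition between controls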
WT yeast gro inh: growth inhibition of WT strain, primary screen, mitochondrial fusion inhibitor project, WT and mutant strains, chemical genetic. mitochondrial fusion phenotypic screen. inhibition, % at 10 µM. hit rate 2.1% among 190,000. AID 1362, 2008; in the data active = inhibition above about 58%; tested in S. cerevisiae
RAM inhibit: inhibitors of the yeast RAM network, primary screen, dse1pr::URA3 reporter, 5-FOA selection | S. cerevisiae dse1pr::URA3 reporter, 5-FOA growth OD615, 2 d; analog-sensitive cbk1-as2 kinase mutant strain | inhibition, % at 50 µM | hit rate 1.8% among 190,000;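 active = inhibition above a set limit, 3 SD over mean compound inhibition, cut at about 8.4% in these data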;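 also: 0% = DMSO-only wells with no growth and 100% = 10 µM 1-NA-PP1 full growth; inhibition rescues growth on 5-FOA so higher OD means more RAM inhibition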
NPY-Y2 antag: NPY-Y2 receptor antagonists, primary screen, cell-based | Neuropeptide Y receptor type 2 (Homo sapiens), P49146 | hit rate 0.99% among 140,000 | inhibition, % at 2.7 µM | NPY-Y2 expressing cells, antagonist mode; in the data active = inhibition above about 17%;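 also: 0% = vehicle with agonist challenge and 100% = reference antagonist with challenge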
NPY1 pot ag: NPY-Y1 receptor potentiators or agonists, primary screen, cell-based. Neuropeptide Y receptor type 1 (Homo sapiens), P25929. NPY-Y1 expressing cells, potentiator/agonist activation. activation, % at 3.6 µM. hit rate 0.37% among 220,000; in the data active = activation above about 33%, passing the limit was not always enough;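 also: cells stimulated with NPY at EC10 then isoproterenol at EC100; 0% = low agonist plus stimulus and 100% = saturating agonist plus stimulus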
NPY-Y2 PAM-ag: NPY-Y2 potentiators or agonists, primary screen, cell-based. cells expressing NPY-Y2, potentiator/agonist read-out. activation, % at 3.6 µM. hit rate 0.45% among 220,000; in the data active = activation above about 27%;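 also: cells stimulated with NPY near EC25 plus isoproterenol at EC100; 0% = vehicle plus submaximal agonist and 100% = vehicle plus saturating agonist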
The depositor's hits bear a star; / = no result shown. In the library only some 4.9% were active in any assay of this set; here they are far more common.

SMILES	NPY-Y1 antag	WT yeast gro inh	RAM inhibit	NPY-Y2 antag	NPY1 pot ag	NPY-Y2 PAM-ag
Cc1ccccc1/C=C/c1nc2ccccc2c(=O)n1Cc1ccccc1	5	13	3	14	-4	-4
FC(F)(F)c1ccc(Oc2ccc3ccccc3c2Br)nc1	4	81*	3	-1	-27	-3
FC(F)(F)c1cccc(NC(=S)NCC2COc3ccccc3O2)c1 (configuration not stated)	16	89*	3	9	-24	-6
COc1ccc(/C=C/c2cc(-c3ccc(C)cc3)o[n+]2C)cc1	3	58*	2	2	12	16
CN1CCS/C1=C/C=C1\SC(=S)N(CC(=O)O)C1=O	-1	-4	1	/	10	12
Cc1ccc(Oc2cc(NC(=O)CCCn3nc([N+](=O)[O-])c(Cl)c3C)cc([N+](=O)[O-])c2)cc1	0	23	3	4	9	0
Nn1c(SCC(=O)NCc2ccccc2)nncc1=O	-1	7	0	4	-19	9
Cc1ccc(S(=O)(=O)Nc2ccc3c(c2)n(C)c(=O)n3C)c(C)c1	7	5	6	/	-1	-15
C=C(C)Cc1c(C)c(C#N)c2nc3ccccc3n2c1NCCCN(C)C	/	/	/	/	9	-15
O=c1c2ccccc2nc(SCc2cccc(F)c2)n1C1CCCC1	3	44	11*	8	-8	-7
CCc1cc2c(=O)n(Cc3ccco3)c(SCC(=O)N3CCCc4ccccc43)nc2s1	1	12	4	-2	-2	-20
Cc1ccc(S(=O)(=O)c2c(N)n(NC(=O)c3ccccc3C)c3nc4ccccc4nc23)cc1	-4	37	4	0	24	14
CCCCCOc1ccc(CSCCNC(=S)Nc2ccccc2)cc1	0	68*	0	1	-22	-4
COC(=O)CN1C(c2cccc(Cl)c2)=Nc2ccc(Cl)cc2C1c1ccccc1 (configuration not stated)	39*	76*	1	28*	-43	-21
Cc1nn(CCC#N)c2[nH]c(=O)cc(C(F)(F)F)c12	-1	0	0	/	-7	0
NC(=O)COc1ncnc2scc(-c3ccc(F)cc3)c12	1	1	1	/	-3	9
CCN1/C(=C/c2ccc3ccccc3[n+]2CC)C=Cc2ccccc21	8	83*	2	9	26	25
Nc1ccc2c(c1)C(=O)Cc1ccccc1S2	0	-3	4	2	-36	-8
N#CC(C(=O)NC1CCCCC1)c1nc2ccccc2nc1N1CCN(c2ccccc2F)CC1 (configuration not stated)	-4	7	5	0	-11	-5
CCN(CC)CCNC(=O)c1ccc(N2CCCCC2)c(NS(=O)(=O)c2ccc(C)cc2)c1	13	16	0	11	-22	-6
O=C(NC(=S)NC1CCCc2ccccc21)c1ccco1 (configuration not stated)	5	73*	5	/	-8	4
COc1ccc(-c2cc3nc(-c4ccccc4)cc(N4CCCC(O)C4)n3n2)cc1 (configuration not stated)	8	68*	-1	/	2	-7
COc1ccc(OC(C)C(=O)Nc2ccccc2C(F)(F)F)cc1 (configuration not stated)	0	-6	0	0	-5	9
CCCN1C(=O)c2cc(C(=O)NCc3cccs3)ccc2C1O (configuration not stated)	-3	0	0	0	-11	-1
CCOC(=O)c1cc(-c2ccccc2)nn1-c1ccccn1	0	-8	0	4	-1	13
SMILES	NPY-Y1 antag	WT yeast gro inh	RAM inhibit	NPY-Y2 antag	NPY1 pot ag	NPY-Y2 PAM-ag
CC1=NNC(=O)C1CCC(=O)N/N=C(/C)c1ccc([N+](=O)[O-])cc1 (configuration not stated)	2	-17	1	3	-19	-3
N#CCSc1nnc(COc2cccc3ccccc23)n1-c1ccccc1	2	16	3	15	31	8
CCOC(=O)Cn1nnc2c(sc3nc4c(c(-c5ccc(Cl)cc5)c32)CCC4)c1=O	19	37	5	22*	-23	-14
COc1ccc(-c2nnc(SC)n2C)cc1	2	-16	2	0	13	-2
N/C(=N\OC(=O)C12CC3CC(CC(C3)C1)C2)c1ccccc1	4	87*	1	2	26	-5
COc1ccc(/C=C2\SC(=NCc3ccccc3)N(Cc3ccccc3)C2=O)cc1OC	0	-6	9.4*	1	7	-8
CC(C)c1ccc(NC(=O)CN(Cc2ccccc2)S(C)(=O)=O)cc1	1	-3	0	2	5	12
CCN(CC)CCNC(=O)Cn1nc(Cc2ccccc2)c2ccccc2c1=O	5	60*	0	0	-10	-5
CCCCC(CC)CNS(=O)(=O)c1ccc2c(c1)CCN2C(=O)CCC(=O)O (configuration not stated)	-8	4	2	0	41*	18
COc1ccc2c(Cl)c(-c3nnc(SCC(=O)c4ccccc4)n3C)sc2c1	3	21	3	1	-15	-8
COCCN1C(=O)C(CC(=O)Nc2ccc(C(=O)O)cc2)SC1=Nc1ccccc1 (configuration not stated)	-2	5	4	3	6	13
Cc1c(C(=O)OC/C(O)=C(\C#N)c2nc3ccccc3[nH]2)oc2ccc(Br)cc12	/	/	/	/	-7	-4
C/C(=N\NC(=O)C12CCC(C)(C(=O)O1)C2(C)C)c1ccccc1O (configuration not stated)	/	/	/	/	30	-3
CCOC(=O)c1sc(NC(=O)CSc2n[nH]c(-c3ccc(Cl)cc3Cl)n2)c(C#N)c1C	-5	58*	6	1	10	9
CCOC(=O)c1ccc(N=C2C(=S)N(c3ccc(C(=O)OCC)cc3)C(=N)N2/N=C/c2ccccc2)cc1	3	21	1	7	-12	-8
COc1cccc(NC(=O)c2ccc(NCCCN3CCC(C)CC3)c([N+](=O)[O-])c2)c1	0	6	-1	/	18	14
CCC(C)(C(=O)NC1CCCCC1)N(Cc1ccco1)C(=O)c1ccc2c(c1)OCO2 (configuration not stated)	49*	-5	0	43*	-11	-18
O=C(Nc1cc(Sc2ccccn2)cc([N+](=O)[O-])c1)c1cccc(F)c1	-2	36	9.4*	-2	8	9
CN(C)c1ccc(/C=C/C=C2/SC(=S)N(c3ccccc3)C2=O)cc1	-3	22	11*	5	45	20
Cc1[nH]n(-c2ccccc2)c(=O)c1C(=O)c1ccc([N+](=O)[O-])cc1	0	5	1	/	7	0
COc1ccc(C(=N/O)/C(=N/O)c2ccc(OC)cc2)cc1	-1	-5	4	1	-30	0

Screens from PubChem.
